From BindingDB's records for doi:10.1021/jm00017a020 (Sandoz Pharma, 1995) come the findings set out here.

The target of the test is T1, Interleukin-2 (Mus musculus, UniProt P04351).
T1 sequence (P04351 whole entry): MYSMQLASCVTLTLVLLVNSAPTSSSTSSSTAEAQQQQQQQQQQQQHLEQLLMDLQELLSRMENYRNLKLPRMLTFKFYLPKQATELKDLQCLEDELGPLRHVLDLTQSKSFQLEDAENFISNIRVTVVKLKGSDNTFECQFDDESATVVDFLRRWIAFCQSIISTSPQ
Put plainly: The compound was evaluated in vitro for the immunosuppressive activity in interleukin-2 by interleukin-2 reporter gene assay (IL2-RGA). Summed up:
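Cellular immunosuppression read in the mouse mixed lymphocyte reaction or the interleukin-2 reporter gene assay. The IC50 in nM is the mean of three independent experiments.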

Usually IC50 stands for the concentration at which inhibition is half-maximal. The low end stands for greater potency in that assay, the high end for weaker potency in that assay.

`C/C=C/C[C@@H](C)[C@@H](O)[C@H]1C(=O)N[C@@H](CCC)C(=O)N(C)CC(=O)N(C)[C@@H](CC(C)C)C(=O)N[C@@H](C(C)C)C(=O)N(C)[C@@H](CC(C)C)C(=O)N[C@@H](C)C(=O)N[C@H](C)C(=O)N(C)[C@@H](CC(C)C)C(=O)N(C)[C@@H](CC(C)C)C(=O)N(C)[C@@H](C(C)C)C(=O)N1C` [GECLOSPORIN] registered an IC50 of 13 nM.
Next, `C/C=C/C[C@@H](C)[C@@H](O)[C@@H]1C(=O)N[C@H](CCCO)C(=O)N(C)CC(=O)N(C)[C@H](CC(C)C)C(=O)N[C@H](C(C)C)C(=O)N(C)[C@H](CC(C)C)C(=O)N[C@H](C)C(=O)N[C@@H](C)C(=O)N(C)[C@H](CC(C)C)C(=O)N(C)[C@H](CC(C)C)C(=O)N(C)[C@H](C(C)C)C(=O)N1C` [33-(1-Hydroxy-2-methyl-hex-4-enyl)-30-(3-hydroxy-propyl)-6,9,18,24-tetraisobutyl-3,21-diisopropyl-1,4,7,10,12,15,19,25,28-nonamethyl-1,4,7,10,13,16,19,22,25,28,31undecaaza-cyclotritriacontan-2,5,8,11,14,17,20,23,26,29,32-undecaone]: 70 nM.
